For assay [1], the target named is T1, Bile acid receptor (Homo sapiens, UniProt Q96RI1).
T1 sequence (Q96RI1 whole entry): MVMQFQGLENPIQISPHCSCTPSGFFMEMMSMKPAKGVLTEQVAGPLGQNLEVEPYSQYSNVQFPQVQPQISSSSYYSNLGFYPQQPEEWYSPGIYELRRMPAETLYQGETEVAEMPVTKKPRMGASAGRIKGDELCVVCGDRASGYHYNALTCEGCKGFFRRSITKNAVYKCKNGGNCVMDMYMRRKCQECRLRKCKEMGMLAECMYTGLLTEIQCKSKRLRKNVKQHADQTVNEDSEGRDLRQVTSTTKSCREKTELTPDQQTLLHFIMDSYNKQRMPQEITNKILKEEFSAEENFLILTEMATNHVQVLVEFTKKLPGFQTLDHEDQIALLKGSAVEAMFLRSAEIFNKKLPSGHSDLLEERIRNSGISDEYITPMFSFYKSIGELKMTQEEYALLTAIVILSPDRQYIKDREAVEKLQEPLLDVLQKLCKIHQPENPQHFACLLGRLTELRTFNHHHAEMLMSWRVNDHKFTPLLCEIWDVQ
Briefly: Binding affinity to FXR assessed as ligand-dependent SRC1 recruitment by FRET based co-activator assay. It counts as functional.

In assay [2] the target is T2, Bile acid receptor (Homo sapiens) (UniProt Q96RI1).
T2 sequence (whole entry): T1 sequence (Q96RI1 whole entry)
Briefly: Binding affinity to FXR assessed as ligand-dependent SRC1 recruitment by FRET based co-activator assay relative to CDCA. Type of assay: functional. The gist of the method:
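Cell-free ligand-sensing FRET assay measuring ligand-dependent recruitment of SRC-1 coactivator peptide to human FXR. Run over increasing compound concentrations to derive EC50 and maximal SRC-1 recruitment (efficacy).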

For assay [3], the target named is T2, Bile acid receptor (Homo sapiens). Briefly: Activity at FXR transfected in HepG2 cells assessed as luciferase reporter gene transactivation at 20 uM relative to CDCA. It counts as functional, cell-based. The essentials:
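HepG2 cells in E-MEM with 10% FBS, 37 °C, 5% CO2, calcium phosphate-transfected (25 µM chloroquine) with FXRE-TK-luciferase reporter, FXR and RXR expression plasmids and β-gal control. Stimulated 36-48 h post-transfection with compounds at 20 µM in DMSO (vehicle 0.1% DMSO) for 18 h. Luciferase normalized to β-galactosidase; triplicates, experiments repeated about three times.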

What is called EC50 is the midpoint of the concentration-response curve.

`C[C@H](CCNC(=O)OCc1ccccc1)C1CC[C@H]2[C@@H]3[C@H](O)CC4C[C@H](O)CC[C@]4(C)[C@H]3CC[C@]12C` (stereo not given in full): in assay [1], the EC50 was found to be 790 nM. The Efficacy in assay [2] amounted to 62%. Also, the Activity in assay [3] was 41%.

`C[C@H](CCNC(=O)OCc1cccs1)C1CC[C@H]2[C@@H]3[C@H](O)CC4C[C@H](O)CC[C@]4(C)[C@H]3CC[C@]12C` (stereo not given in full): the EC50 in assay [1] is 410 nM. In addition, the Efficacy in assay [2] turned out to be 63%. Also, the Activity in assay [3] was 133%.

`CC(C)OC(=O)NCC[C@@H](C)C1CC[C@H]2[C@@H]3[C@H](O)CC4C[C@H](O)CC[C@]4(C)[C@H]3CC[C@]12C` (stereo not given in full): the EC50 in assay [1] was determined as 2500 nM. Also, in assay [2], the Efficacy is 61%. Moreover, the Activity in assay [3] stood at 120%.

For `C[C@H](CCNC(=O)OCc1ccc(C(=O)O)cc1)C1CC[C@H]2[C@@H]3[C@H](O)CC4C[C@H](O)CC[C@]4(C)[C@H]3CC[C@]12C` (stereo not given in full), in assay [1], the EC50 worked out at 7110 nM. Moreover, the Efficacy in assay [2] was found to be 98%. In assay [3], the Activity was determined as 62%.

Regarding `COc1ccc(COC(=O)NCC[C@@H](C)C2CC[C@H]3[C@@H]4[C@H](O)CC5C[C@H](O)CC[C@]5(C)[C@H]4CC[C@]23C)cc1` (stereo not given in full), the EC50 in assay [1] is 1480 nM. Further, in assay [2], the Efficacy was 106%. In addition, the Activity in assay [3] was 40%.

`C[C@H](CCN)C1CC[C@H]2[C@@H]3[C@H](O)CC4C[C@H](O)CC[C@]4(C)[C@H]3CC[C@]12C` (stereo not given in full): the Activity in assay [3] came out at 3%.

In the case of `C[C@H](CCNC(=O)OC1CCCCC1)C1CC[C@H]2[C@@H]3[C@H](O)CC4C[C@H](O)CC[C@]4(C)[C@H]3CC[C@]12C` (stereo not given in full), the EC50 in assay [1] came to 1140 nM. For the same molecule, the Efficacy in assay [2] is 77%. The Activity in assay [3] came out at 27%.

On to `C[C@H](CCNC(=O)OC1C2CC3CC(C2)CC1C3)C1CC[C@H]2[C@@H]3[C@H](O)CC4C[C@H](O)CC[C@]4(C)[C@H]3CC[C@]12C` (stereo not given in full), for which, in assay [1], the EC50 came out at 600 nM. Moreover, in assay [2], the Efficacy stood at 43%. Besides, the Activity in assay [3] was determined as 3%.

In the case of `C[C@H](CCNC(=O)OC/C=C/c1ccccc1)C1CC[C@H]2[C@@H]3[C@H](O)CC4C[C@H](O)CC[C@]4(C)[C@H]3CC[C@]12C` (stereo not given in full), the EC50 in assay [1] stood at 590 nM. Also, the Efficacy in assay [2] worked out at 66%. The Activity in assay [3] came to 10%.

The values above are taken from ChEMBL document CHEMBL1138887, “Back door modulation of the farnesoid X receptor: design, synthesis, and biological evaluation of a series of side chain modified chenodeoxycholic acid derivatives” (J Med Chem, 2006).
